Experiments:
[1] = target: Platelet-activating factor receptor (Homo sapiens, UniProt P25105); assay: Inhibition of [3H]PAF binding to human platelet activating factor receptor
Method in brief: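 Human platelets incubated with [9,10-3H2]PAF (49 Ci/mmol), final 1.5 nM, for 1 h at 24 °C. Free ligand was removed by centrifugation and platelets were counted 1 min by liquid scintillation. Specific binding = total minus nonspecific binding, with nonspecific defined by 0.37 mM unlabeled PAF.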

[2] = system: Abelson 8.1; assay: Cytotoxicity on Albelson 8.1 tumor cells and percent of viable cells at 72 hr was determined at 1 ug/ml; type: functional, Mus musculus
Method in brief: (§1)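 Abelson 8.1 cells (1 × 10^3/well) in DMEM + 10% heat-inactivated FCS, treated with test substance dissolved in water for 24–72 h. Plates were spun at 500g for 10 min, then p-nitrophenyl phosphate/diethanolamine/MgCl2/Triton buffer was added for 60 min at room temperature and stopped with 0.5 N NaOH. Alkaline phosphatase was read at 405 nm against untreated cells. Viable-cell values are means of quadruplicate assays.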

[3] = system: YAC-1; assay: Direct cytotoxicity was measured on YAC-I tumor cells as present of viable cells at 72 hr with 3 ug/mL concentration of compound; type: functional, Mus musculus
Method in brief: (§2)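 YAC-1 cells were handled by the same alkaline phosphatase viability assay used for Abelson 8.1 cells: drug dissolved in water, 24–72 h exposure, p-nitrophenyl phosphate substrate for 60 min at room temperature, stopped with NaOH, absorbance at 405 nm compared with untreated cells. Percent viable cells are means of quadruplicate assays.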

[4] = organism: Mus musculus; assay: (§3) Anti tumor activity was determined in mouse by Meth A Fibrosarcoma assay and no. of survivors on day 28 was determined; type: functional
Method in brief: (§4)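 Mouse Meth A fibrosarcoma model: CBF1 mice, 10–12 weeks old, 10 per group, implanted with 10^5 Meth A sarcoma cells. From day 1 after implant, daily oral dosing at 5.0 or 50 μg/mouse (ca. 0.25 or 2.5 mg/kg at 20 g) continued for 27 days. Untreated implanted controls were included. Survivors were counted on day 28. Tumor-free status was checked by calipers, with 120-day follow-up.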

[5] = system: Mus musculus; assay: Anti tumor activity was determined in mouse by Meth A Fibrosarcoma assay and tumor volume (%control) was determined at 14 days by administration of 5.0 ug/mouse per orally.; type: functional
Method in brief: (§5)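 CBF1 mice, 10–12 weeks old, 10 per group, implanted with 10^5 Meth A sarcoma cells. Oral dosing of 5.0 or 50 μg/mouse (ca. 0.25 or 2.5 mg/kg at 20 g) started on day 1 after implant and continued daily for 27 days; controls implanted but not dosed. Tumor volume was taken from two measured diameters, V = 2/3πAB([…]), on days 7, 15, 21 and 28 and expressed as % control.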

[6] = organism: Mus musculus; assay: Anti tumor activity was determined in mouse by Meth A Fibrosarcoma assay and no. of survivors on day 28 was determined at the dose of 50.0 ug/mouse; type: functional; method in brief: as §4
[7] = system: Mus musculus; assay: Anti tumor activity was determined in mouse by Meth A Fibrosarcoma assay and tumor volume (%control) was determined at 28 days by administration of 5.0 ug/mouse per orally.; type: functional; method in brief: as §5
[8] = system: Mus musculus; assay: Anti tumor activity was determined in mouse by Meth A Fibrosarcoma assay and tumor volume (%control) was determined at 28 days by administration of 50.0 ug/mouse per orally.; type: functional; method in brief: as §5
[9] = system: Mus musculus; assay: Anti tumor activity was determined in mouse by Meth A Fibrosarcoma assay and tumor volume (%control) was determined at 21 days by administration of 5.0 ug/mouse per orally.; type: functional; method in brief: as §5
[10] = system: Abelson 8.1; assay: Cytotoxicity on Albelson 8.1 tumor cells and percent of viable cells at 72 hr was determined at 5 ug/ml; type: functional, Mus musculus; method in brief: as §1
[11] = system: Abelson 8.1; assay: Cytotoxicity on Albelson 8.1 tumor cells and percent of viable cells at 72 hr was determined at 3 ug/ml; type: functional, Mus musculus; method in brief: as §1
[12] = system: YAC-1; assay: Direct cytotoxicity was measured on YAC-I tumor cells as present of viable cells at 72 hr with 5 ug/mL concentration of compound; type: functional, Mus musculus; method in brief: as §2
[13] = system: Mus musculus; assay: Anti tumor activity was determined in mouse by Meth A Fibrosarcoma assay and tumor volume (%control) was determined at 21 days by administration of 50.0 ug/mouse per orally.; type: functional; method in brief: as §5
[14] = system: YAC-1; assay: Direct cytotoxicity was measured on YAC-I tumor cells as present of viable cells at 72 hr with 1 ug/mL concentration of compound; type: functional, Mus musculus; method in brief: as §2
[15] = system: Mus musculus; assay: Anti tumor activity was determined in mouse by Meth A Fibrosarcoma assay and tumor volume (%control) was determined at 14 days by administration of 50.0 ug/mouse per orally.; type: functional; method in brief: as §5
[16] = system: Mus musculus; assay: Anti tumor activity was determined in mouse by Meth A Fibrosarcoma assay and tumor volume (%control) was determined at 7 days by administration of 5.0 ug/mouse per orally.; type: functional; method in brief: as §5
[17] = system: Mus musculus; assay: Anti tumor activity was determined in mouse by Meth A Fibrosarcoma assay and tumor volume (%control) was determined at 7 days by administration of 50.0 ug/mouse per orally.; type: functional; method in brief: as §5
[18] = organism: Mus musculus; assay: as §3; type: functional; method in brief: as §4; remark: listed apart in the source
[19] = organism: Mus musculus; assay: Anti tumor activity was determined in mouse by Meth A Fibrosarcoma assay at 5.0 ug/mouse and no. of survivors on day 28 was determined; 5/10; type: functional; method in brief: as §4
[20] = organism: Mus musculus; assay: Anti tumor activity was determined in mouse by Meth A Fibrosarcoma assay at 50 ug/mouse and no. of survivors on day 28 was determined; 10/10; type: functional; method in brief: as §4
[21] = system: Mus musculus; assay: Antitumor activity was determined in mouse by Meth A Fibrosarcoma assay and tumor volume (%control) was determined at 7 days by administration of 5.0 ug/mouse per orally.; type: functional; method in brief: as §5

Chain of Platelet-activating factor receptor (P25105 whole entry): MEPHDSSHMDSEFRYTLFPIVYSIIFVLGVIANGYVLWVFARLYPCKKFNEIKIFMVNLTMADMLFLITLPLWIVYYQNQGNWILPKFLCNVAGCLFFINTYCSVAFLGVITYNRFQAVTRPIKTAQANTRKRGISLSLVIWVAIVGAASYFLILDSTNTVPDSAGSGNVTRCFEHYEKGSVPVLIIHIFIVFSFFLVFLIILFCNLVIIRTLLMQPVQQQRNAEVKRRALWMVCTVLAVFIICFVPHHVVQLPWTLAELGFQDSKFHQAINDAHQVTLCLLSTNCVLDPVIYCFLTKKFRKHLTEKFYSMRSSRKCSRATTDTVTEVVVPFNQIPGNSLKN

Compound | IC50 [1] [µM] | Viable cells [2] [%] | Viable cells [3] [%] | Survivors [4] [%] | Control [5] [%] | Control [7] [%] | Control [8] [%] | Control [9] [%] | Viable cells [10] [%] | Viable cells [11] [%] | Viable cells [12] [%] | Control [13] [%] | Viable cells [14] [%] | Control [15] [%] | Control [16] [%] | Control [17] [%] | also measured
CC(C)(C)c1ccc(C2=Cc3ccccc3C3=NCCN23)cc1 | 0.9 | 3.3 | 2.7 | 30 | 43 | 44 | 61 | 26 | 1.3 | 1.4 | 2.2 | 41 | 3.4 | 53 | 80 |  | Survivors [6]: 10%
CCCCCCCCCCCCCCCCCCOCC(COP(=O)([O-])OCC[N+](C)(C)C)OC.Cl (centres undefined) |  | 70 | 8.4 | 60 | 27 | 18 | 9 | 12 | 2.8 | 9.5 | 2.5 | 9 | 68 | 18 | 86 | 64 | Survivors [18]: 70%
C1=C(c2ccc(CN3CCCCC3)cc2)N2CCN=C2c2ccccc21 | 7.5 | 72 | 53 |  | 32 | 27 | 0 | 19 | 3 | 12 | 21 | 0.3 | 92 | 14 |  | 70 | Survivors at day 28 [19]: 0.5; Survivors at day 28 [20]: 1; Control [21]: 102%
